One experiment deals with Escherichia coli. Description: Antibacterial activity against Escherichia coli assessed as inhibition of growth after 18 hrs by broth culture method. It counts as functional. The gist of the method: (§1)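 Broth dilution in 0.5 mL Sensitivity Test Broth, inoculated with 0.2 mL of a 10^-4 dilution of an 18-h broth culture. MIC read after 18-h incubation as the lowest concentration preventing growth.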

Experiment [1] addresses D-alanyl-D-alanine carboxypeptidase (Streptomyces sp. R61) (UniProt P15555). Put plainly: Inhibition of Streptomyces R61 DD-carboxypeptidase using Ac2-L-Lys-D-Ala-D-Ala as substrate at 10 to 100 ug/ml. The gist of the method:
(§2)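 Enzymes tested for release of D-alanine, measured with D-amino acid oxidase. Compounds assayed at 10 and 100 μg/mL. Substrates: Ac2-L-Lys-D-Ala-D-Ala for the Streptomyces R61 enzyme; UDP-N-acetylmuramyl-L-alanyl-meso-diaminopimeloyl-D-alanyl-D-alanine for the B. stearothermophilus and S. typhimurium enzymes.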

The subject of the next experiment is Staphylococcus aureus. Description: Antibacterial activity against Staphylococcus aureus assessed as inhibition of growth after 18 hrs by broth culture method. The class given is functional. The gist of the method:
as §1

In experiment [2] the target is T1, D-alanyl-D-alanine carboxypeptidase DacA (Geobacillus stearothermophilus) (UniProt Q05523).
T1 sequence (whole entry): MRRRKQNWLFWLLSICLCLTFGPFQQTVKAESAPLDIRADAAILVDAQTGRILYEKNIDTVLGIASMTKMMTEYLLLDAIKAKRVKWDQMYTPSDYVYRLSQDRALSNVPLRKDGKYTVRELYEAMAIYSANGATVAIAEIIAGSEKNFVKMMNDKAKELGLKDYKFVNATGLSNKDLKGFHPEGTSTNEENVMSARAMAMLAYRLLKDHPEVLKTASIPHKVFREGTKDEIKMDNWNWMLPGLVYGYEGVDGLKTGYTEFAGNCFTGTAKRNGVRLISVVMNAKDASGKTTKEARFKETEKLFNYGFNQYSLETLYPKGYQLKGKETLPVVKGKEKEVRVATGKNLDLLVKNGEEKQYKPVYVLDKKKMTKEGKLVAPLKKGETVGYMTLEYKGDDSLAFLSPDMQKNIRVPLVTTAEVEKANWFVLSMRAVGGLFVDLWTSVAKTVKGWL
Description: Inhibition of Bacillus stearothermophilus DD-carboxypeptidase using UDP-N-acetylmuramyl-L-alanyl-meso-diaminopimeloyl-D-alanyl-D-alanine as substrate at 10 to 100 ug/ml. The gist of the method:
as §2

In experiment [3] the test system is Salmonella enterica subsp. enterica serovar Typhimurium. Description: Inhibition of Salmonella typhimurium DD-carboxypeptidase using UDP-N-acetylmuramyl-L-alanyl-meso-diaminopimeloyl-D-alanyl-D-alanine as substrate at 10 to 100 ug/ml. The gist of the method: as §2

Each structure is given as a SMILES string. Values after ≈ are worked out from the molar mass of the structure shown. Active and inactive are the calls of the source.

Chain of D-alanyl-D-alanine carboxypeptidase (Streptomyces sp. R61) (P15555 whole entry): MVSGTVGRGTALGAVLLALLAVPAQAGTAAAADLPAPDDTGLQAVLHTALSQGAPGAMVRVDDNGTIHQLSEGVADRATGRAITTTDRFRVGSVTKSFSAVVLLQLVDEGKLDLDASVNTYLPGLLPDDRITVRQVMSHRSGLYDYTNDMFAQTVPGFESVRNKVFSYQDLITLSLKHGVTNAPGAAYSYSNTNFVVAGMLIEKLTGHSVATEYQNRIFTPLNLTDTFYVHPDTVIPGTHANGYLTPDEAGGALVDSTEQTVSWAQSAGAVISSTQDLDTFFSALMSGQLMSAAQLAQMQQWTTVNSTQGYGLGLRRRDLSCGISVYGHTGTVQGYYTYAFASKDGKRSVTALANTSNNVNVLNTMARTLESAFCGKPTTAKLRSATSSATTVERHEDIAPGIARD

With `C[C@@H](NC(=O)CBr)C(=O)N[C@H](C)C(=O)OC(C)(C)C`, the minimum inhibitory concentration (MIC) in the experiment on Escherichia coli is greater than 500 µg/mL; in the experiment with Staphylococcus aureus, 62 µg/mL (≈ 184 µM). The inhibition result in experiment [1], in experiment [2] and in experiment [3] was “inactive” throughout.
Turning to `C[C@@H](NC(=O)CI)C(=O)N[C@H](C)C(=O)OCc1ccccc1`, the MIC in the experiment with Escherichia coli was greater than 500 µg/mL; in the experiment on Staphylococcus aureus it was 7.5 µg/mL (≈ 17.9 µM). Also, the inhibition result in experiment [1], in experiment [2] and in experiment [3] was “inactive” in each case.
As to `C[C@@H](NC(=O)[C@H](CCCCNC(=O)CI)NC(=O)OC(C)(C)C)C(=O)N[C@H](C)C(=O)OC(C)(C)C`, the minimal inhibitory concentration (MIC) with Escherichia coli was greater than 500 µg/mL; in the experiment on Staphylococcus aureus it was 125 µg/mL (≈ 204 µM). Besides, the inhibition result in experiment [1], in experiment [2] and in experiment [3] was “inactive” in each case.
Turning to `C[C@@H](NC(=O)[C@H](CCCCN)NC(=O)CI)C(=O)N[C@H](C)C(=O)OC(C)(C)C.Cc1ccc(S(=O)(=O)O)cc1`, the minimum inhibitory concentration (MIC) in the experiment with Escherichia coli is greater than 500 µg/mL; in the experiment on Staphylococcus aureus it was 250 µg/mL. In addition, the inhibition result in experiment [1], in experiment [2] and in experiment [3] was “inactive” throughout.
`C[C@@H](NC(=O)[C@H](CCCCN1C(=O)c2ccccc2C1=O)NC(=O)CI)C(=O)N[C@H](CCC(=O)OC(C)(C)C)C(=O)OC(C)(C)C`: the minimal inhibitory concentration (MIC) with Escherichia coli is greater than 500 µg/mL; in the experiment with Staphylococcus aureus, 62 µg/mL (≈ 81.9 µM). In addition, the inhibition entry in experiment [1], in experiment [2] and in experiment [3] was “inactive” in each case.
As for `COC(=O)CCCCNC(=O)CI`, the MIC in the experiment on Escherichia coli was found to be 7.5 µg/mL (≈ 25.1 µM); in the experiment on Staphylococcus aureus, 3.7 µg/mL (≈ 12.4 µM). Also, the inhibition result in experiment [1], in experiment [2] and in experiment [3] was “inactive” each time.
Turning to `C[C@@H](NC(=O)CI)C(=O)N[C@H](CCC(=O)O)C(=O)O`, the MIC was greater than 500 µg/mL in the experiment with Escherichia coli and 500 µg/mL (≈ 1290 µM) in the experiment with Staphylococcus aureus. In addition, the inhibition entry in experiment [1], in experiment [2] and in experiment [3] was “inactive” throughout.
Take `C[C@@H](NC(=O)[C@H](CCCCNC(=O)OC(C)(C)C)NC(=O)CBr)C(=O)OC(C)(C)C`: the results for the MIC in the experiment on Escherichia coli and with Staphylococcus aureus were greater than 500 µg/mL and 62 µg/mL (≈ 125 µM), respectively. Moreover, the inhibition entry in experiment [1], in experiment [2] and in experiment [3] was “inactive” each time.
Regarding `C[C@@H](NC(=O)[C@H](CCCCNC(=O)OC(C)(C)C)NC(=O)CBr)C(=O)N[C@H](C)C(=O)OC(C)(C)C`, the MIC with Escherichia coli and in the experiment on Staphylococcus aureus was 500 µg/mL (≈ 884 µM) throughout. Moreover, the inhibition result in experiment [1], in experiment [2] and in experiment [3] was “inactive” throughout.
As for `C[C@@H](NC(=O)CI)C(=O)N[C@H](CCC(=O)OC(C)(C)C)C(=O)OC(C)(C)C`, the MIC in the experiment with Escherichia coli was greater than 500 µg/mL; in the experiment on Staphylococcus aureus, 31 µg/mL (≈ 62.2 µM). Also, the inhibition entry in experiment [1], in experiment [2] and in experiment [3] was “inactive” each time.
With `O=C(CI)NCCCC(=O)OCc1ccccc1`, the MIC with Escherichia coli was 250 µg/mL (≈ 692 µM); with Staphylococcus aureus, 7.5 µg/mL (≈ 20.8 µM). For the same compound, the inhibition entry in experiment [1], in experiment [2] and in experiment [3] was “inactive” throughout.
On to `O=C(CI)NCCCCCC(=O)OCc1ccccc1`, for which the values for the MIC with Escherichia coli and with Staphylococcus aureus were 62 µg/mL (≈ 159 µM) and 3.7 µg/mL (≈ 9.51 µM), respectively. Further, the inhibition result in experiment [1], in experiment [2] and in experiment [3] was “inactive” throughout.
Turning to `O=C(O)CCCCNC(=O)[C@H](CCCCN1C(=O)c2ccccc2C1=O)NC(=O)CI`, the minimal inhibitory concentration (MIC) in the experiment on Escherichia coli and with Staphylococcus aureus was greater than 500 µg/mL each time. The inhibition entry in experiment [1], in experiment [2] and in experiment [3] was “inactive” throughout.

In general, MIC refers to the smallest concentration in the dilution series that meets the test's criterion for growth inhibition.

Values taken from ChEMBL document CHEMBL3272093, “Antibacterial halogenoacetyl derivatives of amino acids and simple peptides” (1977).
